# PubChem BioAssay
# The source made the active and inactive calls.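 Rule for the calls, unless noted: active = viability loss from added drug above about 55%, and viability with drug at most 40%, in both replicates (limit read from the data, passing the limit was not always enough); inconclusive = both conditions met in only one replicate; inactive = neither replicate meets both conditions.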
# Columns and labels:
# [1] = reducers of endogenous Her2 protein level, primary screen, SKBR3 breast tumor cells, AlphaScreen, ATP viability (AID 461;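 active = Her2 level under about 52% in both replicate screens, with viability over 70% of control, limit read from the data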;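 for Her2 level: lower value means less Her2 protein in the cells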;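 for viability: percent of carrier control wells set as 100% viability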); settings: 18-24 h, measured here: SKBR3 viability, ATP luminescence, at 10 µM
# [2] = molecular target: Receptor tyrosine-protein kinase erbB-2 (Homo sapiens) (UniProt P04626); experiment: as above; settings: 18-24 h, at 10 µM, stronger effect = lower value
# Sequence of Receptor tyrosine-protein kinase erbB-2 (Homo sapiens) (P04626 whole entry, looked up): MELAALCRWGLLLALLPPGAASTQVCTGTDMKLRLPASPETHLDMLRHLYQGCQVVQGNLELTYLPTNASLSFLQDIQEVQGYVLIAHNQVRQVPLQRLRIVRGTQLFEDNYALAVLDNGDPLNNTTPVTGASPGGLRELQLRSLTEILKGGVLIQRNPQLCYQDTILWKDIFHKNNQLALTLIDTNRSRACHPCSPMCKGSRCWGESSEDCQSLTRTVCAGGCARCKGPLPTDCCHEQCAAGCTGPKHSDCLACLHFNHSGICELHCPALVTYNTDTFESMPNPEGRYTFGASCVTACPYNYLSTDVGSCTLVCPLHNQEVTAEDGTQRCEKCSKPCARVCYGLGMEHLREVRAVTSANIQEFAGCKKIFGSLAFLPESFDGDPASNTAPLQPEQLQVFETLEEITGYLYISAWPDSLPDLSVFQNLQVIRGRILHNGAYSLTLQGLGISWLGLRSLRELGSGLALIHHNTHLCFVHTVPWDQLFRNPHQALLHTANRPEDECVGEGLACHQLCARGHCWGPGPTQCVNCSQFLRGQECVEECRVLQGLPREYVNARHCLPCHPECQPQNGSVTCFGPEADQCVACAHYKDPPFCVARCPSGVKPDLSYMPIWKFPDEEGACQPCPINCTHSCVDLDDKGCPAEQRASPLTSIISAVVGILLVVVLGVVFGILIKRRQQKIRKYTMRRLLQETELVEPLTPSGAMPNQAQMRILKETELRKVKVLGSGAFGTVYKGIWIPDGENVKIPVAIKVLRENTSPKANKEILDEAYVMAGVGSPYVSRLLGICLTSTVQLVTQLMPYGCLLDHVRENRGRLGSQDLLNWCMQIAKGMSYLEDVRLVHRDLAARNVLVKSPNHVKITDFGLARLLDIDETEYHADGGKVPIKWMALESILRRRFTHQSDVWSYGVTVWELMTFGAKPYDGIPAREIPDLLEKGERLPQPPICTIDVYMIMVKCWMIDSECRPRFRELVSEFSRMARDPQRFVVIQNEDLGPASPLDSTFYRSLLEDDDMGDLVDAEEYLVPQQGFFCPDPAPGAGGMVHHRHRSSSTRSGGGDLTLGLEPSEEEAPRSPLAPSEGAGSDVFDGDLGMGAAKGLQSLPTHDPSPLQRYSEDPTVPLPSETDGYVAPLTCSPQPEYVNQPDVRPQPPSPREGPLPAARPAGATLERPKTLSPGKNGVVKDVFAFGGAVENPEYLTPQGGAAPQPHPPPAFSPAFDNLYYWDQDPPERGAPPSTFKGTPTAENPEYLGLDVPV
# [3] = SK-BR-3 cell growth inhibitors, pilot screen, 24 h, human (AID 572;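 active = viability at or below 10% of carrier control in both of two separate runs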;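 note: compound exposure lasted between 18 and 24 h rather than exactly 24 h; 100% = carrier-treated control wells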); settings: SK-BR-3 viability, CellTiter-Glo luminescence, at 10 µM, stronger effect = lower value
# [4] = HUVEC growth inhibition – cell-based, human, primary screen (AID 575;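 active = viability at or below 30% in both replicate assays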;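 note: 100% = median of untreated cell wells with 0.1% DMSO on each plate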); settings: HUVEC proliferation, CellTiter-Glo luminescence, 72 h; at 10 µM; stronger effect = lower value
# Method in brief: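 Test system: primary human umbilical vein endothelial cells. Quantity: 1250 cells/well. Compound: single 10 µM dose, 0.1% DMSO, from 5x medium stock. Timing: 72 h treatment at 37 °C. Detection: ATP-based CellTiter-Glo luminescent read. Benchmarks: vehicle and MePR control wells. Format: 384-well plates coated with collagen.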
# [5] = growth inhibitors of H69AR lung tumor, primary screen, human, duplicate replicates (AID 580;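 active = viability at or under a set limit in both replicates, limit being median viability minus 3 SD, cut at about 48% in these data, passing the limit was not always enough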;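 note: 100% = mean luminescence of untreated wells and 0% = no signal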); settings: H69AR lung tumor cells viability, ATP luminescence, 72 h; at 10 µM; stronger effect = lower value
# [6] = reversal of MRP1-mediated doxorubicin resistance, pilot screen, H69AR cells, doxorubicin co-treatment (AID 601); settings: CellTiter-Glo, 72 h, at 10 µM; for differential viability (reversal): stronger effect = higher value
# [7] = 384-well plate pilot, post-Golgi transport modulator project, inhibition of yeast transport mutant growth (AID 636; in the data active = inhibition above about 31%); settings: absorbance 615 nm, about 18 h, stronger effect = higher value
# [8] = growth suppression of yeast trafficking mutant, preliminary HTS, modulators of trafficking downstream of Golgi apparatus project, 1536-format plate, OD 615 nm (AID 637; in the data active = inhibition above about 30%); settings: yeast transport mutant growth, absorbance 615 nm, 18 h; stronger effect = higher value
# [9] = H69AR cells + 2 uM doxorubicin, measured here: viability with 2 uM doxorubicin, stronger effect = lower value
# [10] = H69AR cells, compound alone cytotoxicity
Compound,viability [1],Her2 level [2],viability [3],viability [4],viability [5],differential viability (reversal) ([6]; H69AR cells + 2 uM doxorubicin),"viability [6, 9]","viability [6, 10]",inhibition [7],inhibition [8]
O=C(Nc1c(-c2ccccc2)nc2ccccn12)c1ccco1,95%,106% (inactive),95% (inactive),109% (inactive),103% (inactive),16.5% (inactive),86.9%,103%,-0.92% (inactive),-4.55% (inactive)
O=C(Nn1c(C2CC2)nc2ccccc2c1=O)c1ccco1,109%,108% (inactive),109% (inactive),93.9% (inactive),95.4% (inactive),-0.5% (inactive),95.9%,95.4%,-3.77% (inactive),-6.39% (inactive)
CC(=O)Nc1ccc(OCC(O)CN2CCN(c3cccc(Cl)c3)CC2)cc1 (stereo not given),76.5%,82% (inactive),76.5% (inactive),79.5% (inactive),88.4% (inactive),6.8% (inactive),81.5%,88.4%,-7.84% (inactive),5.74% (inactive)
COc1ccccc1N1CCN(C(=O)C(Cc2ccccc2)NC(=O)C2CCCCC2)CC1 (stereo not given),73.5%,85.5% (inactive),73.5% (inactive),74.8% (inactive),90.6% (inactive),3.88% (inactive),86.7%,90.6%,-5.84% (inactive),-2.62% (inactive)
COc1cccc(NS(=O)(=O)c2cc(C)sc2C)c1,93.5%,94% (inactive),93.5% (inactive),97.5% (inactive),94.3% (inactive),2.18% (inactive),92.1%,94.3%,-2.89% (inactive),-6.67% (inactive)
CCCCCC1CC(CC(=O)O)C(=O)O1 (stereo not given),100%,96% (inactive),100% (inactive),82.5% (inactive),104% (inactive),7.44% (inactive),96.2%,104%,-4.87% (inactive),7.67% (inactive)
CCC(C)(C(=O)NC1CCCCC1)N(Cc1ccco1)C(=O)c1cnccn1 (stereo not given),82%,98% (inactive),82% (inactive),88.7% (inactive),97.5% (inactive),8.25% (inactive),89.2%,97.5%,-0.78% (inactive),-3.77% (inactive)
CCn1c(SC)nc2c(c1=O)SC(C)C2 (stereo not given),111%,110% (inactive),111% (inactive),113% (inactive),98.4% (inactive),17.2% (inactive),81.2%,98.4%,-4.67% (inactive),1.8% (inactive)
O=C(CCN1C(=O)COc2ccccc21)N1CCN(c2ccccn2)CC1,130%,96.5% (inactive),130% (inactive),114% (inactive),106% (inactive),27.7% (inactive),78.6%,106%,-2.08% (inactive),3.33% (inactive)
O=C1CCCN1CCCNc1ncnc2c1[nH]c1ccc(Cl)cc12,89%,81% (inactive),89% (inactive),85.3% (inactive),80.9% (inactive),3.12% (inactive),77.8%,80.9%,-7.6% (inactive),-0.48% (inactive)
CCOC(=O)N1CCN(C(=O)CCc2c(C)nc3c(c(C)nn3-c3ccc(C)c(C)c3)c2C)CC1,92%,88.5% (inactive),92% (inactive),82% (inactive),86.2% (inactive),6.21% (inactive),80%,86.2%,-1.71% (inactive),-7.64% (inactive)
O=C1CC(c2ccc(S(=O)(=O)N3CCN(c4ccccc4)CC3)cc2)CN1 (stereo not given),96%,90% (inactive),96% (inactive),93% (inactive),96.4% (inactive),1.82% (inactive),94.6%,96.4%,-7.3% (inactive),-10% (inactive)
CN(C)c1ccc(CNn2cnnc2)cc1,104%,88.5% (inactive),104% (inactive),95.8% (inactive),100% (inactive),-4.28% (inactive),105%,100%,-4.08% (inactive),0.67% (inactive)
COc1ccc2c(C(F)(F)F)cc(=O)oc2c1C,92%,99.5% (inactive),92% (inactive),110% (inactive),99.8% (inactive),6.5% (inactive),93.3%,99.8%,-4.67% (inactive),9.68% (inactive)
CN1CCN(C(=O)CCC(=O)c2ccc(F)cc2)CC1,114%,79.5% (inactive),114% (inactive),96.4% (inactive),94.8% (inactive),7.6% (inactive),87.2%,94.8%,-8.53% (inactive),-3.77% (inactive)
COc1cccc(OC)c1C(=O)N1CCN(S(=O)(=O)c2ccccc2)CC1,79.5%,82.5% (inactive),79.5% (inactive),82.9% (inactive),97.2% (inactive),15.2% (inactive),82.1%,97.2%,-3.42% (inactive),-2% (inactive)

Compound,viability [1],Her2 level [2],viability [3],viability [4],viability [5],differential viability (reversal) ([6]; H69AR cells + 2 uM doxorubicin),"viability [6, 9]","viability [6, 10]",inhibition [7],inhibition [8]
Cc1ccc(S(=O)(=O)N2CCN(CCO)CC2)cc1-c1nnc2c3ccccc3c(C)nn12,104%,94% (inactive),104% (inactive),99.4% (inactive),96.2% (inactive),2.01% (inactive),94.2%,96.2%,-5.07% (inactive),-2.79% (inactive)
CCc1cc(C(=O)OC)c(NC(=O)CCC(=O)O)s1,96.5%,96% (inactive),96.5% (inactive),87.6% (inactive),107% (inactive),17.8% (inactive),89.1%,107%,-2.53% (inactive),0% (inactive)
COC(=O)c1ccc(CSc2nc3c(cnn3-c3ccc(C)c(C)c3)c(=O)[nH]2)o1,90%,91.5% (inactive),90% (inactive),18.9% (active),88.4% (inactive),10.6% (inactive),77.8%,88.4%,-3.6% (inactive),-1.64% (inactive)
COc1ccc2c(c1)C1(C)CC(C)(C)N2C(=O)N1c1ccccc1 (stereo not given),101%,89.5% (inactive),101% (inactive),61.5% (inactive),67.3% (inactive),-16.7% (inactive),84%,67.3%,-5.07% (inactive),-5.41% (inactive)
O=C(Nc1ccccc1C(F)(F)F)c1cc(S(=O)(=O)N2CCOCC2)ccc1F,96.5%,91.5% (inactive),96.5% (inactive),102% (inactive),90.4% (inactive),8.93% (inactive),81.5%,90.4%,-6.49% (inactive),1.43% (inactive)
NC(=O)C(Cc1ccccc1)NS(=O)(=O)c1ccc(N2CCCC2=O)cc1 (stereo not given),90.5%,92% (inactive),90.5% (inactive),108% (inactive),101% (inactive),10.9% (inactive),90%,101%,-3.87% (inactive),1.48% (inactive)
Cc1nnc2n(-c3ccccc3)c(=O)c3c4c(sc3n12)CCCC4,79.5%,115% (inactive),79.5% (inactive),96.2% (inactive),85.6% (inactive),33.2% (inactive),52.4%,85.6%,-7.47% (inactive),0.33% (inactive)
Cc1nc2ccc(NC(=O)N3CCSCC3)cc2s1,89.5%,107% (inactive),89.5% (inactive),108% (inactive),94.3% (inactive),-5.83% (inactive),100%,94.3%,1.84% (inactive),8.89% (inactive)
O=C(Nc1ccc2oc(-c3ccncc3)nc2c1)c1cccs1,96%,112% (inactive),96% (inactive),88.9% (inactive),79.6% (inactive),0.7% (inactive),78.9%,79.6%,-2.76% (inactive),2.3% (inactive)
CCC1(NC(C)=O)CC2CC1CC2NC(C)=O (stereo not given),94.5%,100% (inactive),94.5% (inactive),107% (inactive),100% (inactive),11% (inactive),89.1%,100%,-3.2% (inactive),-5.74% (inactive)
CCOc1ccc(-c2nnn(CCC(=O)O)n2)cc1OC,95.5%,84% (inactive),95.5% (inactive),104% (inactive),102% (inactive),12.1% (inactive),89.8%,102%,-4.93% (inactive),-0.16% (inactive)
CC1(C)OC(=O)C(=CNc2ccccc2)C(=O)O1,98%,94% (inactive),98% (inactive),98.7% (inactive),108% (inactive),10.9% (inactive),97.2%,108%,0.39% (inactive),0.18% (inactive)
C=CCOc1nc2c(c(=O)n(C)c(=O)n2C)n1Cc1c(Cl)cccc1Cl,97.5%,83% (inactive),97.5% (inactive),94.9% (inactive),80.4% (inactive),62% (active),18.3%,80.4%,-3.92% (inactive),11.9% (inactive)
CCOC(=O)C1=C(c2ccccc2)NC(=O)NC1c1ccc(N(C)C)cc1 (stereo not given),85.5%,87% (inactive),85.5% (inactive),106% (inactive),97.6% (inactive),0.56% (inactive),97%,97.6%,-2.08% (inactive),14.7% (inactive)
CC(=O)N1C(=O)C2(Nc3ccccc3N2)c2ccccc21,110%,95.5% (inactive),110% (inactive),104% (inactive),97.6% (inactive),9.47% (inactive),88.1%,97.6%,-7.16% (inactive),-9.5% (inactive)
Cc1nnc(N2C(=O)c3oc4ccccc4c(=O)c3C2c2ccco2)s1 (stereo not given),93%,99.5% (inactive),93% (inactive),115% (inactive),95.2% (inactive),9.59% (inactive),85.6%,95.2%,-1.54% (inactive),0.83% (inactive)
